Assay results published in ChEMBL document CHEMBL5058577, “EUbOPEN Chemogenomics Library 2 (Multiplex)” (2022).

Test system: HEK-293T
Experiment: Multiplex assay against HEK293T
Format: toxicity, cell-based
Conditions: human
Outline: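 Cells were classed with CellPathfinder machine-learning gating, first as Hoechst high-intensity objects or normal cells, then (normal cells) as healthy, pyknosed or fragmented nuclei, and finally (pyknosed cells) as mitotic or apoptotic. Staining of live cells at seeding used Hoechst33342, BioTracker Green Microtubule Cytoskeleton Dye, MitoTracker Red and Annexin V Alexa Fluor 680, with imaging on a CQ1 microscope at 37°C and 5% CO2 after compound addition. Tubulin, mitochondrial-mass and membrane-permeability phenotypes are per cents of healthy-nucleus cells.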

[1] = 12 h, 1 µM, compound concentration 1 uM, replicate 1
[2] = 12 h, 1 µM, compound concentration 1 uM, replicate 2
[3] = 12 h, 10 µM, compound concentration 10 uM, replicate 1
[4] = 12 h, 10 µM, compound concentration 10 uM, replicate 2
[5] = 24 h, 1 µM, compound concentration 1 uM, replicate 1
[6] = 24 h, 1 µM, compound concentration 1 uM, replicate 2
[7] = 24 h, 10 µM, compound concentration 10 uM, replicate 1
[8] = 24 h, 10 µM, compound concentration 10 uM, replicate 2
[9] = 48 h, 1 µM, compound concentration 1 uM, replicate 1
[10] = 48 h, 1 µM, compound concentration 1 uM, replicate 2
[11] = 48 h, 10 µM, compound concentration 10 uM, replicate 1
[12] = 48 h, 10 µM, compound concentration 10 uM, replicate 2

SMILES: CN(C)C/C=C/C(=O)Nc1ccc(C(=O)N2CCCC(Nc3ncc(Cl)c(-c4c[nH]c5ccccc45)n3)C2)cc1 (stereo not given)
- Population Apoptotic (%) [1]: 46%
- Population Fragmented Nuclei (%) [1]: 8%
- Population Healthy Nuclei (%) [1]: 55%
- Population Hoechst High Intensity Objects (%) [1]: 30%
- Population Membrane Permeable-Phenotype (%) [1]: 0%
- Population Mitochondria Different-Phenotype (%) [1]: 87%
- Population Mitotic Cells (%) [1]: 53%
- Population Normal (%) [1]: 69%
- Population Pyknosed Nuclei (%) [1]: 35%
- Population Tubulin-Different-Phenotype (%) [1]: 69%
- Total Cell Count [1]: 227
- Population Apoptotic (%) [2]: 63%
- Population Fragmented Nuclei (%) [2]: 6%
- Population Healthy Nuclei (%) [2]: 64%
- Population Hoechst High Intensity Objects (%) [2]: 23%
- Population Mitochondria Different-Phenotype (%) [2]: 89%
- Population Mitotic Cells (%) [2]: 36%
- Population Normal (%) [2]: 76%
- Population Pyknosed Nuclei (%) [2]: 29%
- Population Tubulin-Different-Phenotype (%) [2]: 70%
- Total Cell Count [2]: 231
- Population Apoptotic (%) [3]: 62%
- Population Fragmented Nuclei (%) [3]: 12%
- Population Healthy Nuclei (%) [3]: 57%
- Population Hoechst High Intensity Objects (%) [3]: 35%
- Population Membrane Permeable-Phenotype (%) [3]: 0%
- Population Mitochondria Different-Phenotype (%) [3]: 95%
- Population Mitotic Cells (%) [3]: 37%
- Population Normal (%) [3]: 64%
- Population Pyknosed Nuclei (%) [3]: 30%
- Population Tubulin-Different-Phenotype (%) [3]: 79%
- Total Cell Count [3]: 269
- Population Apoptotic (%) [4]: 77%
- Population Fragmented Nuclei (%) [4]: 7%
- Population Healthy Nuclei (%) [4]: 64%
- Population Hoechst High Intensity Objects (%) [4]: 29%
- Population Mitotic Cells (%) [4]: 22%
- Population Normal (%) [4]: 70%
- Population Pyknosed Nuclei (%) [4]: 28%
- Population Tubulin-Different-Phenotype (%) [4]: 81%
- Total Cell Count [4]: 181
- Population Apoptotic (%) [5]: 72%
- Population Fragmented Nuclei (%) [5]: 15%
- Population Healthy Nuclei (%) [5]: 62%
- Population Hoechst High Intensity Objects (%) [5]: 27%
- Population Membrane Permeable-Phenotype (%) [5]: 0%
- Population Mitochondria Different-Phenotype (%) [5]: 85%
- Population Mitotic Cells (%) [5]: 27%
- Population Normal (%) [5]: 72%
- Population Pyknosed Nuclei (%) [5]: 22%
- Population Tubulin-Different-Phenotype (%) [5]: 74%
- Total Cell Count [5]: 222
- Population Apoptotic (%) [6]: 74%
- Population Fragmented Nuclei (%) [6]: 9%
- Population Healthy Nuclei (%) [6]: 67%
- Population Hoechst High Intensity Objects (%) [6]: 26%
- Population Mitochondria Different-Phenotype (%) [6]: 89%
- Population Mitotic Cells (%) [6]: 25%
- Population Normal (%) [6]: 73%
- Population Pyknosed Nuclei (%) [6]: 23%
- Population Tubulin-Different-Phenotype (%) [6]: 70%
- Total Cell Count [6]: 207
- Population Apoptotic (%) [7]: 74%
- Population Fragmented Nuclei (%) [7]: 19%
- Population Healthy Nuclei (%) [7]: 55%
- Population Hoechst High Intensity Objects (%) [7]: 49%
- Population Membrane Permeable-Phenotype (%) [7]: 0%
- Population Mitochondria Different-Phenotype (%) [7]: 96%
- Population Mitotic Cells (%) [7]: 25%
- Population Normal (%) [7]: 50%
- Population Pyknosed Nuclei (%) [7]: 24%
- Population Tubulin-Different-Phenotype (%) [7]: 52%
- Total Cell Count [7]: 314
- Population Apoptotic (%) [8]: 88%
- Population Fragmented Nuclei (%) [8]: 10%
- Population Healthy Nuclei (%) [8]: 68%
- Population Hoechst High Intensity Objects (%) [8]: 34%
- Population Mitochondria Different-Phenotype (%) [8]: 98%
- Population Mitotic Cells (%) [8]: 11%
- Population Normal (%) [8]: 65%
- Population Pyknosed Nuclei (%) [8]: 20%
- Population Tubulin-Different-Phenotype (%) [8]: 77%
- Total Cell Count [8]: 197
- Population Apoptotic (%) [9]: 67%
- Population Fragmented Nuclei (%) [9]: 16%
- Population Healthy Nuclei (%) [9]: 59%
- Population Hoechst High Intensity Objects (%) [9]: 30%
- Population Membrane Permeable-Phenotype (%) [9]: 0%
- Population Mitochondria Different-Phenotype (%) [9]: 79%
- Population Mitotic Cells (%) [9]: 32%
- Population Normal (%) [9]: 69%
- Population Pyknosed Nuclei (%) [9]: 23%
- Population Tubulin-Different-Phenotype (%) [9]: 71%
- Total Cell Count [9]: 239
- Population Apoptotic (%) [10]: 81%
- Population Fragmented Nuclei (%) [10]: 6%
- Population Healthy Nuclei (%) [10]: 65%
- Population Hoechst High Intensity Objects (%) [10]: 26%
- Population Mitochondria Different-Phenotype (%) [10]: 95%
- Population Mitotic Cells (%) [10]: 18%
- Population Normal (%) [10]: 73%
- Population Pyknosed Nuclei (%) [10]: 27%
- Population Tubulin-Different-Phenotype (%) [10]: 74%
- Total Cell Count [10]: 184
- Population Apoptotic (%) [11]: 55%
- Population Fragmented Nuclei (%) [11]: 62%
- Population Healthy Nuclei (%) [11]: 14%
- Population Hoechst High Intensity Objects (%) [11]: 67%
- Population Membrane Permeable-Phenotype (%) [11]: 0%
- Population Mitochondria Different-Phenotype (%) [11]: 100%
- Population Mitotic Cells (%) [11]: 44%
- Population Normal (%) [11]: 32%
- Population Pyknosed Nuclei (%) [11]: 23%
- Population Tubulin-Different-Phenotype (%) [11]: 23%
- Total Cell Count [11]: 361
- Population Apoptotic (%) [12]: 80%
- Population Fragmented Nuclei (%) [12]: 47%
- Population Healthy Nuclei (%) [12]: 30%
- Population Hoechst High Intensity Objects (%) [12]: 58%
- Population Mitochondria Different-Phenotype (%) [12]: 94%
- Population Mitotic Cells (%) [12]: 20%
- Population Normal (%) [12]: 41%
- Population Pyknosed Nuclei (%) [12]: 21%
- Population Tubulin-Different-Phenotype (%) [12]: 57%
- Total Cell Count [12]: 277
